The record followed here is ChEMBL document CHEMBL4177760, “Ligand-Phospholipid Conjugation: A Versatile Strategy for Developing Long-Acting Ligands That Bind to Membrane Proteins by Restricting the Subcellular Localization of the Ligand” (J Med Chem, 2018).

Active and inactive are the calls of the source. The rule behind the calls is not given here.

In general, pIC50 refers to the negative decadic logarithm of the IC50, by convention in mol/L. As usually defined, the Ki is a dissociation constant, usually derived from enzyme kinetics or from competition with a known ligand.

Assay [1] addresses T1, Muscarinic acetylcholine receptor (Rattus norvegicus) (UniProt P08482+P08483+P08485+P08911+P10980). The experiment in a line: Displacement of [3H]NMS from muscarinic receptor in Sprague-Dawley rat brain homogenates assessed as remaining protein bound radioligand levels at 300 pM to 1 uM preincubated for 60 mins followed by single washout treatment by liquid scintillation counting method relative to control. An outline of the steps:
(§1)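 Rat brain homogenates incubated with test ligand at 25 °C. [3H]N-methyl scopolamine binding to muscarinic receptors measured before and after wash-out with ice-cold buffer and expressed as binding remaining. Based on at least four experiments.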

Assay [2] addresses T1, Muscarinic acetylcholine receptor (Rattus norvegicus). The experiment in a line: Displacement of [3H]NMS from muscarinic receptor in Sprague-Dawley rat brain homogenates assessed as remaining protein bound radioligand levels at 300 pM to 1 uM preincubated for 60 mins followed by double washout treatment by liquid scintillation counting method relative to control. An outline of the steps: as §1
A general note: Displacement assays read how much labelled ligand stays bound in the presence of the test substance.

The target is the same in assay [3]. Briefly: Displacement of [3H]NMS from muscarinic receptor in Sprague-Dawley rat brain homogenates assessed as remaining protein bound radioligand levels at 300 pM to 1 uM after 60 mins by liquid scintillation counting method relative to control. The method in brief: as §1
The target in assay [4] is Muscarinic acetylcholine receptor. Briefly: Displacement of [3H]NMS from muscarinic receptor in Sprague-Dawley rat brain homogenates after 60 mins by liquid scintillation counting method. An outline of the steps:
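Competition binding against [3H]N-methyl scopolamine in rat brain homogenates carrying muscarinic receptors; read-out as log IC50; data from at least four experiments.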

Assay [5] concerns the target T2, Muscarinic acetylcholine receptor M1 (Rattus norvegicus, UniProt P08482).
T2 sequence (P08482 whole entry): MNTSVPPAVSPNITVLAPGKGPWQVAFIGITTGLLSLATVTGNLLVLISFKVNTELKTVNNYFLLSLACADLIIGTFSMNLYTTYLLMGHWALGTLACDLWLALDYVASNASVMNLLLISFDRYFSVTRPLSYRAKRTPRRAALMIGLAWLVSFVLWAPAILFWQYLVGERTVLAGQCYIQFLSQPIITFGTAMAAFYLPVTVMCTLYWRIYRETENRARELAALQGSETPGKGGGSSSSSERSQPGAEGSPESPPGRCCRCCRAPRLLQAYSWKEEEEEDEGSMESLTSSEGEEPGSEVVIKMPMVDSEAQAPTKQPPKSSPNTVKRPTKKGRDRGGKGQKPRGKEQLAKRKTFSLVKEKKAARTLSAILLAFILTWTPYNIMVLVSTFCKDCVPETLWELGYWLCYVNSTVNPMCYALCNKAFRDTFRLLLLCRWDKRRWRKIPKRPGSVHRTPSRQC
Briefly: Displacement of [3H]NMS from muscarinic receptor M1 in Sprague-Dawley rat brain homogenates after 60 mins by liquid scintillation counting method.

The target in assay [6] is T3, Muscarinic acetylcholine receptor M5 (Rattus norvegicus, UniProt P08911).
T3 sequence (P08911 whole entry): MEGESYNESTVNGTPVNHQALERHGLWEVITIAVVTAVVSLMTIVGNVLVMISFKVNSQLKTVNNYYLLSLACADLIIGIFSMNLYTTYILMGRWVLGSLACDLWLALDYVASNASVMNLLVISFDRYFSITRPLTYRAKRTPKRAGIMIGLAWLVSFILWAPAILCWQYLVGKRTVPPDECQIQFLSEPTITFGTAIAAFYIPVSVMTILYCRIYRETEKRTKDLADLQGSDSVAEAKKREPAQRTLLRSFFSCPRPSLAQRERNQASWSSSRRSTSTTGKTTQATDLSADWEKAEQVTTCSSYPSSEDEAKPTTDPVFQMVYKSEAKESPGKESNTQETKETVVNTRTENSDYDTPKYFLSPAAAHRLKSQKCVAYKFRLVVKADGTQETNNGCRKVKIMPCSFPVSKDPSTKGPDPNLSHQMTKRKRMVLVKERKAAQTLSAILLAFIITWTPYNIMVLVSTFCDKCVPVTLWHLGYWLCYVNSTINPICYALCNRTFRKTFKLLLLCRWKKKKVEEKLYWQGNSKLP
Briefly: Displacement of [3H]NMS from muscarinic receptor M5 in Sprague-Dawley rat brain homogenates after 60 mins by liquid scintillation counting method.

Assay [7] has as its target T4, Muscarinic acetylcholine receptor M2 (Rattus norvegicus, UniProt P10980).
T4 sequence (P10980 whole entry): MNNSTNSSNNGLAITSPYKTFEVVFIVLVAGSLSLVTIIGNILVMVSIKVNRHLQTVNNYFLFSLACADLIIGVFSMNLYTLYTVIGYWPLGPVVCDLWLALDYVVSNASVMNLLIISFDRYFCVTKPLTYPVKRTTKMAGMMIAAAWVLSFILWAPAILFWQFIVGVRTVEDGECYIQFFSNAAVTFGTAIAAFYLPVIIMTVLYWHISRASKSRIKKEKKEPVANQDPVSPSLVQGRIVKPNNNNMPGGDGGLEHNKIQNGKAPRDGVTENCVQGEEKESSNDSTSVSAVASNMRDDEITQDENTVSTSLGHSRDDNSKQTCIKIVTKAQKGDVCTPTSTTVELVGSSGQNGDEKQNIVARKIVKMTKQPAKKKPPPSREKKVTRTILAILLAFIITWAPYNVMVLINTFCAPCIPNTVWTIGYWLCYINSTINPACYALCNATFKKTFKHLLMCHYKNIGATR
Briefly: Displacement of [3H]NMS from muscarinic receptor M2 in Sprague-Dawley rat brain homogenates after 60 mins by liquid scintillation counting method.

The target of assay [8] is Muscarinic acetylcholine receptor M3 (Rattus norvegicus, UniProt P08483). The experiment in a line: Displacement of [3H]NMS from muscarinic receptor M3 in Sprague-Dawley rat brain homogenates after 60 mins by liquid scintillation counting method.
Sequence of Muscarinic acetylcholine receptor M3 (P08483 whole entry): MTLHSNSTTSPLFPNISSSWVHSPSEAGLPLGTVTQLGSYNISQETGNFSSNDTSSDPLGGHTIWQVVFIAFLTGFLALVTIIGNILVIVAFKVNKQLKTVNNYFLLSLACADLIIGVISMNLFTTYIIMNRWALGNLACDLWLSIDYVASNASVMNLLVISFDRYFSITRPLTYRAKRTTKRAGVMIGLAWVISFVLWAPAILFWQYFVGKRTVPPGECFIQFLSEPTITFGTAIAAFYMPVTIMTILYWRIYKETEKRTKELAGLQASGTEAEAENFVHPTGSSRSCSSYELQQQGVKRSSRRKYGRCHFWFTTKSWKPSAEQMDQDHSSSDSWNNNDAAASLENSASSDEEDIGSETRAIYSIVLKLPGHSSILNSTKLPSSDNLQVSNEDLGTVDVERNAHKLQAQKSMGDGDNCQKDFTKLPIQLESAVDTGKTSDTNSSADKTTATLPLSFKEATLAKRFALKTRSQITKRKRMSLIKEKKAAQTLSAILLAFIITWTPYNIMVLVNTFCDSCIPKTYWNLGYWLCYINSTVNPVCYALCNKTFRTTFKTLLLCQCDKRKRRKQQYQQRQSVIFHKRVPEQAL
Assay [9] concerns the target T5, Muscarinic acetylcholine receptor M4 (Rattus norvegicus, UniProt P08485).
T5 sequence (P08485 whole entry): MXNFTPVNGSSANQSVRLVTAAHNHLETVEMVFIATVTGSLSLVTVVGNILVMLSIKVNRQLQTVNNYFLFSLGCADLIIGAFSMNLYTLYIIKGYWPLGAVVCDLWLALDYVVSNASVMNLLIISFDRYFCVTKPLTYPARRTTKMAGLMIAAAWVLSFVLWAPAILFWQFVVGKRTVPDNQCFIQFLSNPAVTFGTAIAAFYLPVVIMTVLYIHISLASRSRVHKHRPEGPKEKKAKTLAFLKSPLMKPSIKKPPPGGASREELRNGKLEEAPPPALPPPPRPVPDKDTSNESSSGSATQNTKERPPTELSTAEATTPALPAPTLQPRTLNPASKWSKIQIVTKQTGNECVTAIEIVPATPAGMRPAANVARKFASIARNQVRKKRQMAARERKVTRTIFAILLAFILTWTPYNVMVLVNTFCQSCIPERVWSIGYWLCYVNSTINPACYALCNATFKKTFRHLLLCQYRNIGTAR
Briefly: Displacement of [3H]NMS from muscarinic receptor M4 in Sprague-Dawley rat brain homogenates after 60 mins by liquid scintillation counting method.

In assay [10] the test system is Rattus norvegicus. The experiment in a line: In vivo displacement of [3H]NMS from muscarinic receptor in rat bladder assessed as increase in [3H]NMS Kdapp at 10 uM administered via intravesical instillation measured after 30 mins. The assay is classed as functional, organism-based. The method in brief:
(§2)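 Rats received the compound by intravesical instillation. Bladders were dissected 30 min or 24 h afterwards and [3H]N-methyl scopolamine binding to bladder muscarinic receptors was measured directly. The apparent Kd (Kdapp) of the radioligand was calculated and compared against control animals.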

The test system of assay [11] is Rattus norvegicus. The experiment in a line: In vivo displacement of [3H]NMS from muscarinic receptor in rat bladder assessed as increase in [3H]NMS Kdapp at 10 uM administered via intravesical instillation measured after 24 hrs. The assay is classed as functional, organism-based. The method in brief:
as §2

For the compound `CC(C)N(CC[C@H](c1ccccc1)c1cc(CCNC(=O)CCCCCC(=O)NCCOCCOCCOCCOCCOCCOCCOCCOCCOCCO)ccc1O)C(C)C.Cl`, the Activity turned out to be 34.9% in [1], 63.5% in assay [2] and 7.1% in assay [3]. In [4], this compound returned a pIC50 of 7.88.

With `CCCCCCCCCCCCCCCCCC(=O)OC[C@H](COP(=O)(O)OCCOCCOCCOCCOCCOCCNC(=O)CCCCCC(=O)NCCc1ccc(O)c([C@H](CCN(C(C)C)C(C)C)c2ccccc2)c1)OC(=O)CCCCCCCCCCCCCCCCC`, the Activity worked out at 5.1% in assay [1] and 14.5% in assay [3]. Moreover, the pIC50 in assay [4] stood at 7.86.

As for `CC(C)N(CC[C@H](c1ccccc1)c1cc(CCNC(=O)CCCCCNC(=O)COc2ccc(/C=C/C3=[N+]4C(=Cc5ccc(-c6cccs6)n5[B-]4(F)F)C=C3)cc2)ccc1O)C(C)C`, the Ki in assay [5] was 4.6 nM; in [6] it was 17.5 nM; in [7] it was 9 nM; in assay [8], 10.3 nM; in assay [9] it was 6.3 nM.

Take `CCCCCCCCCCCCCCCCCC(=O)OC[C@H](COP(=O)(O)OCCOCCOCCOCCOCCOCCOCCOCCOCCOCCNC(=O)CCCCCC(=O)NCCc1ccc(O)c([C@H](CCN(C(C)C)C(C)C)c2ccccc2)c1)OC(=O)CCCCCCCCCCCCCCCCC`: the Activity was determined as 1.7% in assay [1], 2.1% in assay [2] and 6% in assay [3]. Also, the inhibition result in the assay on Rattus norvegicus [10] and with Rattus norvegicus [11] was “Active” throughout. The pIC50 in assay [4] is recorded as 8.53.

On to `CCCCCCCCCCCCCCCCCC(=O)OC[C@H](COP(=O)(O)OCCOCCOCCOCCNC(=O)CCCCCC(=O)NCCc1ccc(O)c([C@H](CCN(C(C)C)C(C)C)c2ccccc2)c1)OC(=O)CCCCCCCCCCCCCCCCC`, for which the Activity turned out to be 15.5% in [1] and 32.3% in assay [3]. The pIC50 in assay [4] is 7.74.

As for `Cc1ccc(O)c([C@H](CCN(C(C)C)C(C)C)c2ccccc2)c1` [TOLTERODINE], the Activity in [1] is 36.2%; in assay [2], 93.2%; in assay [3] it was 9%. Also, the Ki in assay [5] was 1.4 nM; in assay [6], 2.2 nM; in assay [9] it was 3.1 nM. In addition, the inhibition entry with Rattus norvegicus [10] is “Active”. In addition, in the assay on Rattus norvegicus [11], the inhibition entry was “inactive”.

As for `CCCCCCCCCCCCCCCCCC(=O)OC[C@H](COP(=O)(O)OCCOCCNC(=O)CCCCCC(=O)NCCc1ccc(O)c([C@H](CCN(C(C)C)C(C)C)c2ccccc2)c1)OC(=O)CCCCCCCCCCCCCCCCC`, the Activity was 59.2% in [1] and 66.4% in [3]. In assay [4], the negative logarithm of the IC50 (pIC50) turned out to be 6.91.

For `CCCCCCCCCCCCCCCCCC(=O)OC[C@H](COP(=O)(O)OCCOCCOCCOCCOCCOCCOCCOCCOCCOCCOCCOCCNC(=O)CCCCCC(=O)NCCc1ccc(O)c([C@H](CCN(C(C)C)C(C)C)c2ccccc2)c1)OC(=O)CCCCCCCCCCCCCCCCC`, the Activity stood at 1.9% in [1] and 11.2% in assay [3]. Further, in assay [4], the pIC50 came out at 8.49.

For the compound `CCCCCCCCCCCCCCCCCC(=O)OC[C@H](COP(=O)(O)OCCOCCOCCOCCOCCOCCOCCOCCNC(=O)CCCCCC(=O)NCCc1ccc(O)c([C@H](CCN(C(C)C)C(C)C)c2ccccc2)c1)OC(=O)CCCCCCCCCCCCCCCCC`, the Activity came out at 2.1% in assay [1] and 4.7% in assay [3]. Also, in [4], the pIC50 stood at 8.15.
